The test system of experiment [1] is A549. The experiment is described as follows: Effect on human A549 lung cancer cell morphology assessed as rounding and detachment of cells at 20 uM after 24 hrs by inverted phase contrast microscopy. In kind it is functional, cell-based. In a few lines:
(§1)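 A549 cells treated at 20 µM; morphology photographed at 200× under an inverted phase contrast microscope.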

In experiment [2] the test system is A549. Nature of the experiment: Induction of necrosis in human A549 lung cancer cells assessed as LDH activity at 10 uM after 48 hrs. It is filed as functional, cell-based. In short, it runs like this:
(§2)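 A549 cells treated at 10 or 20 µM for 48 h; LDH activity measured in culture medium as necrosis marker; compared with control, n = 4.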

The test system of experiment [3] is A549. The experiment is described as follows: Induction of apoptosis in human A549 lung cancer cells assessed as nuclear DNA fragmentation at 20 uM after 48 hrs by hoechst 33258 staining. In kind it is functional, cell-based. In a few lines: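 A549 cells treated at 20 µM for 48 h; chromatin condensation and DNA fragmentation visualized by Hoechst 33258 staining under fluorescence microscope (200×); compared with control, n = 3.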

Experiment [4] concerns A549. The experiment is described as follows: Anticancer activity against human A549 lung cancer cells assessed as decrease in cell viability at 20 uM after 24 hrs relative to control by MTT assay. It is filed as functional, cell-based. In a few lines:
(§3)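 A549 cells exposed to compound in culture medium; viability measured by MTT assay and expressed as % of untreated control (100%).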

The subject of experiment [5] is A549. The experiment is described as follows: Anticancer activity against human A549 lung cancer cells assessed as decrease in cell viability at 10 uM after 24 hrs relative to control by MTT assay. It is filed as functional. In short, it runs like this: as §3
Experiment [6] concerns A549. The experiment is described as follows: Anticancer activity against human A549 lung cancer cells assessed as decrease in cell viability at 10 uM after 48 hrs relative to control by MTT assay. It is filed as functional. In short, it runs like this:
as §3

Experiment [7] concerns A549. Nature of the experiment: Induction of necrosis in human A549 lung cancer cells assessed as LDH activity at 20 uM after 48 hrs. It is filed as functional, cell-based. In a few lines:
as §2

In experiment [8] the test system is A549. The experiment is described as follows: Effect on human A549 lung cancer cell morphology assessed as rounding and detachment of cells at 20 uM after 48 hrs relative to control by inverted phase contrast microscopy. It is filed as functional, cell-based. In short, it runs like this:
as §1

The subject of experiment [9] is A549. Nature of the experiment: Anticancer activity against human A549 lung cancer cells assessed as decrease in cell viability at 20 uM after 48 hrs relative to control by MTT assay. It is filed as functional. In short, it runs like this:
as §3

For experiment [10], the system named is A549. The experiment is described as follows: Effect on human A549 lung cancer cell morphology assessed as vacuolation of cells at 20 uM after 48 hrs relative to control by inverted phase contrast microscopy. In kind it is functional, cell-based. In a few lines: as §1
Experiment [11] relates to A549. The experiment is described as follows: Induction of autophagy in human A549 lung cancer cells assessed as acidic vesicle level at 20 uM after 24 hrs by acridine orange staining. In kind it is functional, cell-based. In a few lines:
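A549 cells treated 24 h; acidic cellular compartment volume visualized by acridine orange staining under fluorescence microscope (200×); compared with control, n = 3.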

Experiment [12] has as its system A549. Nature of the experiment: Effect on human A549 lung cancer cell morphology assessed as vacuolation of cells at 20 uM after 24 hrs by inverted phase contrast microscopy. It is filed as functional, cell-based. In a few lines: as §1

The record followed here is ChEMBL document CHEMBL1155990, “Synthesis of novel pyrazole carboxamide derivatives and discovery of modulators for apoptosis or autophagy in A549 lung cancer cells” (2009).

Activity calls are given as the source filed them. No cut-off for these calls is given here.

Turning to `CC(C)(C)c1ccc(Cn2nc(-c3ccc(Cl)cc3)cc2C(=O)NCCc2ccccc2)cc1`, the outcome in [1], in experiment [3], in [4] and in experiment [8] was Active. The result in [2] and in experiment [7] was inactive. Moreover, the figures for the Activity in experiment [5] and in [6] were 59.32% and 44.46%, respectively.
With `CC(C)(C)c1ccc(Cn2nc(-c3ccccc3)cc2C(=O)NCCc2ccccc2)cc1`, the outcome in [9], in [4], in experiment [5] and in [6] was inactive.
In the case of `CC(C)(C)c1ccc(Cn2nc(-c3ccccc3)cc2C(=O)NCCc2ccc(F)cc2)cc1`, the result in experiment [9], in [4], in experiment [5] and in [6] was inactive.
Consider `COc1cccc(CCNC(=O)c2cc(-c3ccccc3)nn2Cc2ccc(C(C)(C)C)cc2)c1`, for which the result in experiment [9], in [4], in experiment [5] and in experiment [6] was inactive.
With `CC(C)(C)c1ccc(Cn2nc(-c3ccc(Cl)cc3)cc2C(=O)NCCc2ccc(F)cc2)cc1`, the outcome in [2] and in experiment [7] was inactive. In addition, the outcome in experiment [10], in [4], in [5], in [11], in [12] and in [6] was Active.
In the case of `COc1cccc(CCNC(=O)c2cc(-c3ccc(Cl)cc3)nn2Cc2ccc(C(C)(C)C)cc2)c1`, the result in experiment [1], in experiment [3], in experiment [4] and in [8] was Active. Besides, the outcome in experiment [2] and in experiment [7] was inactive. In addition, the values for the Activity in experiment [9], in [5] and in experiment [6] were 10.43%, 45.52% and 24.07%, respectively.
Take `CC(C)(C)c1ccc(Cn2nc(-c3ccc(Cl)cc3)cc2C(=O)NCCc2ccccc2F)cc1`: the outcome in experiment [2] and in experiment [7] was inactive. The result in [9], in experiment [4], in experiment [5], in experiment [11], in [12] and in [6] was Active. Further, the result in experiment [8] was Active.
With `CC(C)(C)c1ccc(Cn2nc(-c3ccccc3)cc2C(=O)NCCc2ccccc2F)cc1`, the result in [9], in experiment [4], in [5] and in experiment [6] was inactive.
